# Results as given in ChEMBL document CHEMBL1126973, “Synthesis and tubulin binding of novel C-10 analogues of colchicine” (J Med Chem, 1993).
# What was measured:
# Type in all cases: functional
# Mus musculus [1] = organism: Mus musculus; test: Percent inhibition of [3H]colchicine binding to tubulin with molar ratio of 1:10 (inhibitor: [3H]colchicine)
# Mus musculus [2] = organism: Mus musculus; test: Concentration required to effect a 50% reduction in microtubule polymerization; conditions: read-out: I50
# Outline: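 GTP was added to 1 mM final and the sample warmed to 37 °C. Turbidity was followed at 400 nm, and percent inhibition was taken from plateau absorbance versus a no-ligand control. I50 was interpolated from the inhibition–concentration plot.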
# Mus musculus [3] = organism: Mus musculus; test: Percent inhibition of [3H]-colchicine binding to tubulin with molar ratio of 1:1 (inhibitor: [3H]-colchicine)
# Outline: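 5 µM ligand, 5 µM tubulin and 5 µM [3H]colchicine in PMEG buffer (PME plus 0.1 mM GTP) were incubated 1.5 h at 37 °C, then quenched on ice. Bound label was separated by centrifuged G-50 gel filtration and counted by scintillation. Percent inhibition is relative to a no-ligand control, run in quadruplicate and averaged.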
SMILES,IC50 (Mus musculus [2]),Inhibition (Mus musculus [1]),Inhibition (Mus musculus [3])
COc1cc2c(c(OC)c1OC)-c1ccc(-c3ccccc3)c(=O)cc1[C@@H](NC(C)=O)CC2,57 µM,25.6%,10.6%
COc1cc2c(c(OC)c1OC)-c1ccc(CC(C)C)c(=O)cc1[C@@H](NC(C)=O)CC2,8.5 µM,36.7%,13.4%
CCC(C)c1ccc2c(cc1=O)[C@@H](NC(C)=O)CCc1cc(OC)c(OC)c(OC)c1-2 (some centres not stated),10 µM,57.1%,19.6%
CCOc1ccc2c(cc1=O)[C@@H](NC(C)=O)CCc1cc(OC)c(OC)c(OC)c1-2,6.1 µM,75%,24.6%
COc1cc2c(c(OC)c1OC)-c1ccc(F)c(=O)cc1[C@@H](NC(C)=O)CC2,8.2 µM,50.2%,11%
COc1cc2c(c(OC)c1OC)-c1ccc(OC(C)C)c(=O)cc1[C@@H](NC(C)=O)CC2,23 µM,50.5%,10.1%
CCCOc1ccc2c(cc1=O)[C@@H](NC(C)=O)CCc1cc(OC)c(OC)c(OC)c1-2,11 µM,54.8%,16.6%
COc1cc2c(c(OC)c1OC)-c1ccc(OC)c(=O)cc1[C@@H](NC(C)=O)CC2 [COLCHICINE],5.1 µM,89.7%,37.2%
CCc1ccc2c(cc1=O)[C@@H](NC(C)=O)CCc1cc(OC)c(OC)c(OC)c1-2,4.2 µM,96.5%,54.9%
CCCCc1ccc2c(cc1=O)[C@@H](NC(C)=O)CCc1cc(OC)c(OC)c(OC)c1-2,26 µM,24.7%,13.9%
COc1cc2c(c(OC)c1OC)-c1cccc(=O)cc1[C@@H](NC(C)=O)CC2 [CHOLCHICIDE],7.9 µM,53.7%,13.2%

# Continued by falling IC50 (Mus musculus [2]), values first:
IC50 (Mus musculus [2]),SMILES,Inhibition (Mus musculus [1]),Inhibition (Mus musculus [3])
4.2 µM,COc1cc2c(c(OC)c1OC)-c1ccc(N=[N+]=[N-])c(=O)cc1[C@@H](NC(C)=O)CC2,95.8%,51.1%
4.2 µM,COc1cc2c(c(OC)c1OC)-c1ccc(C(C)C)c(=O)cc1[C@@H](NC(C)=O)CC2,90%,44.9%
4.2 µM,COc1cc2c(c(OC)c1OC)-c1ccc(C(C)(C)C)c(=O)cc1[C@@H](NC(C)=O)CC2,69.4%,21.9%
4.1 µM,COc1cc2c(c(OC)c1OC)-c1ccc(C)c(=O)cc1[C@@H](NC(C)=O)CC2,96.7%,56.6%
3.8 µM,COc1cc2c(c(OC)c1OC)-c1ccc(I)c(=O)cc1[C@@H](NC(C)=O)CC2,98.3%,74%
3.7 µM,COc1cc2c(c(OC)c1OC)-c1ccc(Cl)c(=O)cc1[C@@H](NC(C)=O)CC2,96.2%,57.2%
3.5 µM,CCCc1ccc2c(cc1=O)[C@@H](NC(C)=O)CCc1cc(OC)c(OC)c(OC)c1-2,89.2%,41.7%
3.3 µM,COc1cc2c(c(OC)c1OC)-c1ccc(Br)c(=O)cc1[C@@H](NC(C)=O)CC2,97.4%,59.4%
